Experimental data reported in ChEMBL document CHEMBL1125458, “3-O-alkylascorbic acids as free radical quenchers. 3. Protective effect on coronary occlusion-reperfusion induced arrhythmias in anesthetized rats” (1992).

What was measured:
Rattus norvegicus [1] = assay: Effect (10 mg/kg, iv) on coronary reperfusion-induced arrhythmias was assessed in anesthetized rats.(Intervals of ventricular tachycardia (VT)+ventricular fibrillation (VF) within 600 s.; assay type: functional, Cardiac ventricle
Rattus norvegicus [2] = species on record: Rattus norvegicus; assay: Inhibition of lipid peroxidation in rat liver microsomes.; assay type: functional; set-up: concentration or dose not given beside the values; details: dose or concentration not given here
Method in brief: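 Wistar rat liver microsomes (2.0 mg protein) in 83.5 mM KCl, 37.2 mM Tris-HCl pH 7.4 with 1 mM ADP, 10 µM FeCl3, 0.02 mM NADPH; compound added in DMF, tested at 10^-5 M. 37 °C, 20 min. Malondialdehyde measured by thiobarbituric acid method, A532; % inhibition, mean ± SD, n = 3–6.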

Rattus norvegicus [3] = assay: Effect (30 mg/kg, iv) on coronary reperfusion-induced arrhythmias was assessed in anesthetized rats.(Intervals of ventricular tachycardia (VT)+ventricular fibrillation (VF) within 600 s.; assay type: functional, Cardiac ventricle
Rattus norvegicus [4] = assay: Effect (30 mg/kg, iv) on coronary reperfusion-induced arrhythmias was assessed in anesthetized rats. (Intervals of ventricular tachycardia (VT)+ventricular fibrillation (VF) within 600 s.; assay type: functional, Cardiac ventricle
Cavia porcellus [5] = species on record: Cavia porcellus; assay: Inhibitory activity on atrial contractility in isolated Guinea pig right atrea at 0.003 mg/mL concentration; assay type: functional, Cardiac atrium
Method in brief: (§1)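 Right atria from male Hartley guinea pigs (450–550 g), loaded at 0.5 g, in Tyrode's solution at 37 °C gassed with 95% O2/5% CO2. Equilibrated at least 30 min until rate stable within 5 beats/min; spontaneous rate and contractile force recorded on polygraph after compound addition.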

Cavia porcellus [6] = species on record: Cavia porcellus; assay: Inhibitory activity on atrial rate in isolated Guinea pig right atrea at 0.003 mg/mL concentration; assay type: functional, Cardiac atrium; method in brief: as §1
Cavia porcellus [7] = species on record: Cavia porcellus; assay: Inhibitory activity on atrial rate in isolated Guinea pig right atrea at 0.01 mg/mL concentration; assay type: functional, Cardiac atrium; method in brief: as §1
Cavia porcellus [8] = species on record: Cavia porcellus; assay: Inhibitory activity on atrial rate in isolated Guinea pig right atrea at 0.03 mg/mL concentration; assay type: functional, Cardiac atrium; method in brief: as §1
Cavia porcellus [9] = species on record: Cavia porcellus; assay: Inhibitory activity on atrial contractility in isolated Guinea pig right atrea at 0.01 mg/mL concentration; assay type: functional, Cardiac atrium; method in brief: as §1
Cavia porcellus [10] = species on record: Cavia porcellus; assay: Inhibitory activity on atrial contractility in isolated Guinea pig right atrea at 0.03 mg/mL concentration; assay type: functional, Cardiac atrium; method in brief: as §1
Rattus norvegicus [11] = assay: Effect (10 mg/kg, po) on coronary reperfusion-induced arrhythmias was assessed in anesthetized rats.(Intervals of ventricular tachycardia (VT)+ventricular fibrillation (VF) within 600 s.; assay type: functional, Cardiac ventricle
Method in brief: (§2)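 Male Wistar rats (350–450 g) dosed orally 1 h before occlusion, then anesthetized with pentobarbital (60 mg/kg ip) and ventilated. LAD ligated 5 min, reperfused 10 min; VT plus VF durations summed within 600 s. Mean ± SE, n = 5–10; line 2 value is the minimum effective dose.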

Rattus norvegicus [12] = assay: Effect (0.3 mg/kg, iv) on coronary reperfusion-induced arrhythmias was assessed in anesthetized rats.(Intervals of ventricular tachycardia (VT)+ventricular fibrillation (VF) within 600 s.; assay type: functional, Cardiac ventricle
Rattus norvegicus [13] = assay: Change in heart rate was measured at mg/kg dose(iv) in anesthetized rats; assay type: functional
Method in brief: (§3)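 Anesthetized male Wistar rats (pentobarbital 60 mg/kg ip); compound in saline/1% olive oil/1% Tween 80 given by femoral vein. Lead II ECG recorded and heart rate read by beat-to-beat tachograph for 10 min after dosing; change in beats/min, mean ± SE, n = 3–4.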

Rattus norvegicus [14] = assay: Change in arterial blood pressure was measured at 0.3 mg/kg dose(iv) in anesthetized rats; assay type: functional, Artery
Method in brief: (§4)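 Male Wistar rats, pentobarbital 60 mg/kg ip, supine. Compound suspended in saline with 1% olive oil and 1% Tween 80, injected via femoral vein. Femoral arterial pressure monitored 10 min after injection; change in mmHg, mean ± SE, n = 3–4.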

Rattus norvegicus [15] = assay: Antiarrhythmic activity against anesthetized rats after intravenous administration; assay type: functional, Heart
Rattus norvegicus [16] = assay: Antiarrhythmic activity against anesthetized rats after peroral administration; assay type: functional, Heart; method in brief: as §2
Rattus norvegicus [17] = assay: inhibitory activity was tested against anesthetized rats at 10 mg/kg; assay type: functional
Cavia porcellus [18] = species on record: Cavia porcellus; assay: Inhibitory activity on atrial rate in isolated Guinea pig right atrea at 0.1 mg/mL concentration; assay type: functional, Cardiac atrium; method in brief: as §1
Cavia porcellus [19] = species on record: Cavia porcellus; assay: Inhibitory activity on atrial rate in isolated Guinea pig right atrea at 0.3 mg/mL concentration; assay type: functional, Cardiac atrium; method in brief: as §1
Cavia porcellus [20] = species on record: Cavia porcellus; assay: Inhibitory activity on atrial contractility in isolated Guinea pig right atrea at 0.1 mg/mL concentration; assay type: functional, Cardiac atrium; method in brief: as §1
Cavia porcellus [21] = species on record: Cavia porcellus; assay: Inhibitory activity on atrial contractility in isolated Guinea pig right atrea at 0.3 mg/mL concentration; assay type: functional, Cardiac atrium; method in brief: as §1
Rattus norvegicus [22] = assay: Effect (100 mg/kg, po) on coronary reperfusion-induced arrhythmias was assessed in anesthetized rats.(Intervals of ventricular tachycardia (VT)+ventricular fibrillation (VF) within 600 s; assay type: functional, Cardiac ventricle; method in brief: as §2
Rattus norvegicus [23] = assay: Effect (0.1 mg/kg, iv) on coronary reperfusion-induced arrhythmias was assessed in anesthetized rats.(Intervals of ventricular tachycardia (VT)+ventricular fibrillation (VF) within 600 s; assay type: functional, Cardiac ventricle
Rattus norvegicus [24] = species on record: Rattus norvegicus; assay: Minimum effective dose of the compound; assay type: functional; details: read-out: MED
Rattus norvegicus [25] = assay: Change in heart rate was measured at 0.1 mg/kg dose(iv) in anesthetized rats; assay type: functional; method in brief: as §3
Rattus norvegicus [26] = assay: Change in heart rate was measured at 0.3 mg/kg dose(iv) in anesthetized rats; assay type: functional; method in brief: as §3
Rattus norvegicus [27] = assay: Change in arterial blood pressure was measured at 0.1 mg/kg dose(iv) in anesthetized rats; assay type: functional, Artery; method in brief: as §4
Rattus norvegicus [28] = assay: inhibitory activity was tested against anesthetized rats at 100 mg/kg; assay type: functional
Rattus norvegicus [29] = species on record: Rattus norvegicus; assay: Inhibitory effect on production of active oxygen species by rat peritoneal exudate macrophages; assay type: functional; set-up: concentration or dose not given beside the values
Method in brief: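 Peritoneal exudate macrophages harvested 3 days after ip liquid paraffin (male Wistar rats), >90% viable. Assay: 125 mM sodium phosphate pH 6.5, 0.08 mM EDTA, 1.2 U LDH, 0.32 mM NADH, (2–3) × 10^6 cells, compound in DMF, 1 × 10^-4 M. Started with NADH.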

Rattus norvegicus [30] = assay: Effect (1 mg/kg, iv) on coronary reperfusion-induced arrhythmias was assessed in anesthetized rats.(Intervals of ventricular tachycardia (VT)+ventricular fibrillation (VF) within 600 s; assay type: functional, Cardiac ventricle
Rattus norvegicus [31] = assay: Effect (30 mg/kg, po) on coronary reperfusion-induced arrhythmias was assessed in anesthetized rats.(Intervals of ventricular tachycardia (VT)+ventricular fibrillation (VF) within 600 s.; assay type: functional, Cardiac ventricle; method in brief: as §2

Q: For `CCCCCCCCCCCCCCCCC(=O)COC1=C(O)C(=O)OC1C(O)CO` (stereo unspecified), which Arrhythmias times (Rattus norvegicus [1]) is on record?
A: The Arrhythmias times was 521.

Q: What about the inhibition (Rattus norvegicus [2]) of the same compound?
A: The inhibition was 43%.

Q: What does the source list for `CCCCCCCCCCCCCCCCCCOC(=O)COC1=C(O)C(=O)OC1C(O)CO` (stereo unspecified)?
A: Arrhythmias times (Rattus norvegicus [3]): 413; inhibition (Rattus norvegicus [2]): 30%

Q: Which Arrhythmias times (Rattus norvegicus [1]) does the source give for `CCCCCCCCCCCCCCCC(=O)OCC(O)C1OC(=O)C(O)=C1OCC(C)=O` (stereo unspecified) here?
A: The Arrhythmias times was 353.

Q: And the inhibition (Rattus norvegicus [2])?
A: Its inhibition is 53%.

Q: With `CCOC1=C(O)C(=O)OC1C(O)CO` (stereo unspecified) as the compound, how does the Arrhythmias times (Rattus norvegicus [4]) read?
A: The Arrhythmias times was 591.

Q: And the inhibition (Rattus norvegicus [2])?
A: The inhibition was 2%.

Q: `COc1ccc(CCN(C)CCCC(C#N)(c2ccc(OC)c(OC)c2)C(C)C)cc1OC` (stereo unspecified) [VERAPAMIL] was tested. Which Inhibition (Cavia porcellus [5]) did it give?
A: Its Inhibition is 49.9%.

Q: What about the Inhibition (Cavia porcellus [6]) of the same compound?
A: Its Inhibition is 37.9%.

Q: What about the Inhibition (Cavia porcellus [7]) of the same compound?
A: Its Inhibition is 63%.

Q: What about the Inhibition (Cavia porcellus [8]) of the same compound?
A: Its Inhibition is 100%.

Q: And the Inhibition (Cavia porcellus [9])?
A: Its Inhibition is 77.8%.

Q: What about the Inhibition (Cavia porcellus [10]) of the same compound?
A: Its Inhibition is 100%.

Q: What about the Arrhythmias times (Rattus norvegicus [11]) of the same compound?
A: Its Arrhythmias times is 56.7.

Q: And the Arrhythmias times (Rattus norvegicus [12])?
A: Its Arrhythmias times is 121.

Q: What about the Delta heart rate (Rattus norvegicus [13]) of the same compound?
A: The Delta heart rate was -70 beats min-1.

Q: And the Delta blood pressure (Rattus norvegicus [14])?
A: Its Delta blood pressure is -46.7 mmHg.

Q: What about the Efficacy (Rattus norvegicus [15]) of the same compound?
A: The Efficacy was greater than 0.3 mg/kg.

Q: And the Efficacy (Rattus norvegicus [16])?
A: Its Efficacy is 10 mg/kg.

Q: What about the inhibition in vivo at 10 mg/kg (Rattus norvegicus [17]) of the same compound?
A: The inhibition in vivo at 10 mg/kg was 87%.

Q: What about the inhibition (Rattus norvegicus [2]) of the same compound?
A: Its inhibition is 37%.

Q: How did the Inhibition (Cavia porcellus [8]) turn out when `CCCCCCCCCCCCCCCCCCOC1=C(O)[C@@H](C(O)CO)OC1=O` (stereo partly specified) was run?
A: Its Inhibition is -1.8%.

Q: And the Inhibition (Cavia porcellus [18])?
A: The Inhibition was -6%.

Q: What about the Inhibition (Cavia porcellus [19]) of the same compound?
A: Its Inhibition is -13.6%.

Q: What about the Inhibition (Cavia porcellus [10]) of the same compound?
A: The Inhibition was -10.7%.

Q: And the Inhibition (Cavia porcellus [20])?
A: The Inhibition was -16.7%.

Q: And the Inhibition (Cavia porcellus [21])?
A: Its Inhibition is -39.9%.

Q: What about the Arrhythmias times (Rattus norvegicus [11]) of the same compound?
A: The Arrhythmias times was 413.2.

Q: What about the Arrhythmias times (Rattus norvegicus [22]) of the same compound?
A: Its Arrhythmias times is 39.4.

Q: What about the Arrhythmias times (Rattus norvegicus [23]) of the same compound?
A: Its Arrhythmias times is 238.

Q: What about the minimal effective dose (Rattus norvegicus [24]) of the same compound?
A: Its minimal effective dose is 100 mg/kg.

Q: And the Delta heart rate (Rattus norvegicus [25])?
A: The Delta heart rate was -10 beats min-1.

Q: And the Delta heart rate (Rattus norvegicus [26])?
A: The Delta heart rate was -55 beats min-1.

Q: What about the Delta blood pressure (Rattus norvegicus [27]) of the same compound?
A: Its Delta blood pressure is -10 mmHg.

Q: And the Delta blood pressure (Rattus norvegicus [14])?
A: Its Delta blood pressure is -35.3 mmHg.

Q: What about the Efficacy (Rattus norvegicus [15]) of the same compound?
A: The Efficacy was greater than 0.1 mg/kg.

Q: And the Efficacy (Rattus norvegicus [16])?
A: The Efficacy was 10 mg/kg.

Q: And the inhibition in vivo at 10 mg/kg (Rattus norvegicus [17])?
A: Its inhibition in vivo at 10 mg/kg is 20%.

Q: And the inhibition in vivo at 100 mg/kg (Rattus norvegicus [28])?
A: The inhibition in vivo at 100 mg/kg was 92%.

Q: What about the Inhibition (Rattus norvegicus [29]) of the same compound?
A: Its Inhibition is 87%.

Q: And the inhibition (Rattus norvegicus [2])?
A: The inhibition was 88%.

Q: Which results are given for `CCCCCCCCCCCC1OCC(C2OC(=O)C(O)=C2OCC(C)=O)O1` (stereo unspecified)?
A: Arrhythmias times (Rattus norvegicus [1]): 478; inhibition (Rattus norvegicus [2]): 44%

Q: For `CCCCCCCCCCCCCCOC1=C(O)C(=O)OC1C(O)CO` (stereo unspecified), which Arrhythmias times (Rattus norvegicus [1]) is on record?
A: Its Arrhythmias times is 352.

Q: What about the Inhibition (Rattus norvegicus [29]) of the same compound?
A: Its Inhibition is 40.7%.

Q: And the inhibition (Rattus norvegicus [2])?
A: Its inhibition is 78%.

Q: Which results are given for `CCCCCCCCCCOC1=C(O)C(=O)OC1C(O)CO` (stereo unspecified)?
A: Arrhythmias times (Rattus norvegicus [30]): 291; Arrhythmias times (Rattus norvegicus [31]): 283.6; Inhibition (Rattus norvegicus [29]): 15.9%; inhibition (Rattus norvegicus [2]): 93%
